The source made the active and inactive calls. The rule behind the calls is not given here.

Data set [1] addresses Prostaglandin G/H synthase 1 (Homo sapiens, UniProt P23219). The data set is described as follows: Inhibition of human whole blood COX-1 assessed as production of TXB2 after 24 hrs by EIA.
Data set [2] has as its target T1, Prostaglandin G/H synthase 2 (Homo sapiens, UniProt P35354).
T1 sequence (P35354 whole entry): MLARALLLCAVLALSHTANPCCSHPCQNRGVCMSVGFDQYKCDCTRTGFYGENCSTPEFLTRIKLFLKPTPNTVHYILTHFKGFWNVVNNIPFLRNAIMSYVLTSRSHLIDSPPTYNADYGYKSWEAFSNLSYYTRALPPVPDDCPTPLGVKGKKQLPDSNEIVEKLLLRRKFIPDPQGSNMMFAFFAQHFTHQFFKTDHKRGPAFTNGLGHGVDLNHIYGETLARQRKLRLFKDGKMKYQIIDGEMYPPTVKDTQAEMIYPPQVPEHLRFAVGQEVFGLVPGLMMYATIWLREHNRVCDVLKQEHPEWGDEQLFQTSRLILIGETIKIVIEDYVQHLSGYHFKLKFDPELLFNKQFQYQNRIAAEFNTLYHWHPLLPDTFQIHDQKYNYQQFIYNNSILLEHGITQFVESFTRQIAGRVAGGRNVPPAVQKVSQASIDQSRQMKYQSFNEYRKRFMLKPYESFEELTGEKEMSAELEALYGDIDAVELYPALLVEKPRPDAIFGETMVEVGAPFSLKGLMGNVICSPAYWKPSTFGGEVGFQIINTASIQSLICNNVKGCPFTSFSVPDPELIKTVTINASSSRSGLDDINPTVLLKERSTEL
The data set is described as follows: Inhibition of human whole blood COX-2 assessed as production of PGE2 after 24 hrs by EIA.

Data set [3] in a line: Membrane permeabilization activity assessed as release of calcein from liposomes after 10 mins by fluorescence assay. In kind it is physicochemical. Conditions: calcein-loaded liposomes, probe calcein. The method, boiled down:
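Egg PC liposomes made by reversed-phase evaporation with 100 mM calcein (pH 7.4), washed free of untrapped dye in 10 mM phosphate buffer pH 6.8 with 150 mM NaCl. Diluted liposomes incubated with compound for 10 min at 30 °C; water as control. Calcein release read by fluorescence, excitation 490 nm, emission 520 nm.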

Data set [4] concerns Rattus norvegicus. The data set is described as follows: Ulcerogenicity in fasted Wistar rat assessed as damage in gastric mucosa at 50 to 67 mg/kg, po measured after 8 hrs. In kind it is toxicity, organism-based. Set-up: dose 50-67 mg/kg, route oral. Conditions: in vivo. In a few lines:
(§1)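 Male Wistar rats (6 weeks, 180–200 g) fasted 18 h before oral NSAID dosing. Stomachs removed 8 h later. A blinded observer measured the area of each mucosal lesion in mm²; areas were summed into a gastric lesion index.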

Data set [5] concerns Rattus norvegicus. Description: Reduction in PGE2 levels in fasted Wistar rat stomach at 50 to 67 mg/kg, po measured after 8 hrs. In kind it is functional, organism-based. The method, boiled down: (§2)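 Male Wistar rats (6 weeks, 180–200 g) fasted 18 h, then dosed orally with NSAIDs. Killed 8 h later and stomachs removed. Gastric PGE2 measured by EIA.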
Data set [6] concerns Rattus norvegicus. The data set is described as follows: Antiinflammatory activity in Wistar rat assessed as inhibition of carrageenan-induced foot-pad edema at 13 mg/kg, po administered 1 hr before carrageenan challenge measured after 3 to 6 hrs by plethysmometer. In kind it is functional, organism-based. More on the design: dose 13 mg/kg. In a few lines: (§3)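 Male Wistar rats (6 weeks, 180–200 g) given NSAIDs orally; 1 h later 100 μL of 1% carrageenan injected intradermally into the left hindpaw.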

Data set [7] deals with Rattus norvegicus. The data set is described as follows: Inhibition of PGE2 production in carrageenan-induced Wistar rat foot-pad at 13 mg/kg, po administered 1 hr before carrageenan challenge by EIA. In kind it is functional, organism-based. Set-up: dose 13 mg/kg.
The test system of data set [8] is Rattus norvegicus. The data set is described as follows: Ulcerogenicity in fasted Wistar rat assessed as damage in gastric mucosa at 40 to 50 mg/kg, po measured after 8 hrs. In kind it is toxicity, organism-based. Set-up: dose 40-50 mg/kg, route oral. The note with it: in vivo. The method, boiled down: as §1
Data set [9] concerns Rattus norvegicus. The data set is described as follows: Reduction in PGE2 levels in fasted Wistar rat stomach at 40 to 50 mg/kg, po measured after 8 hrs. In kind it is functional, organism-based. In a few lines: as §2
The test system of data set [10] is Rattus norvegicus. The data set is described as follows: Antiinflammatory activity in Wistar rat assessed as inhibition of carrageenan-induced foot-pad edema at 10 mg/kg, po administered 1 hr before carrageenan challenge measured after 3 to 6 hrs by plethysmometer. In kind it is functional, organism-based. More on the design: dose 10 mg/kg. In a few lines:
as §3

In data set [11] the test system is Rattus norvegicus. The data set is described as follows: Inhibition of PGE2 production in carrageenan-induced Wistar rat foot-pad at 10 mg/kg, po administered 1 hr before carrageenan challenge by EIA. In kind it is functional, organism-based. More on the design: dose 10 mg/kg.

Chain of Prostaglandin G/H synthase 1 (P23219 whole entry): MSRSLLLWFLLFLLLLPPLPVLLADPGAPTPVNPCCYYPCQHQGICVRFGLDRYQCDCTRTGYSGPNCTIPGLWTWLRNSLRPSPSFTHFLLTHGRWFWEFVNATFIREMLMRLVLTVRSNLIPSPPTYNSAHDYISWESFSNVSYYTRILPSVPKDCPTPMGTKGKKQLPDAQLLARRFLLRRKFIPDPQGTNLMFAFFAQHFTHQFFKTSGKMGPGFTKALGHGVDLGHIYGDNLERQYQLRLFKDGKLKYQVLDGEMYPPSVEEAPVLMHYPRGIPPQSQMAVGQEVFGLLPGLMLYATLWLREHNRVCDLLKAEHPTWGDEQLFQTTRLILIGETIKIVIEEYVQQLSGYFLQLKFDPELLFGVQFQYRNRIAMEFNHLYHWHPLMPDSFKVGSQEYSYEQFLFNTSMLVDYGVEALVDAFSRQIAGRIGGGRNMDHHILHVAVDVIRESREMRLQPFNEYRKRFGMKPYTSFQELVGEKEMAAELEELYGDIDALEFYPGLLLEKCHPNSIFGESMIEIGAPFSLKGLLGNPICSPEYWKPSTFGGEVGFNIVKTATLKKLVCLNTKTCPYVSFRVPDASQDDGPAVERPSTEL

For orientation: IC50 means the concentration that inhibits the measured activity by half. For `CC(C(=O)O)c1ccc(CC2CCCC2=O)cc1I` (stereo not drawn), the IC50 came to 270 µM in [1] and 540 µM in data set [2].

In general, EC50 refers to the concentration needed to bring the measured effect to its halfway point. In the case of `CSc1ccc(-c2cc(CC3CCCC3=O)ccc2C(C)C(=O)O)cc1` (stereo not drawn), the figures for the IC50 in data set [1] and in data set [2] were 575 µM and 150 µM, respectively. In addition, the EC50 at 10 min in data set [3] is < 100000 µM.

Turning to `CC(C(=O)O)c1ccc(CC2CCCC2=O)cc1-c1ccc(C(=O)O)cc1` (stereo not drawn), the IC50 in data set [1] is > 1000 µM; in data set [2], 76 µM. Besides, in data set [3], the EC50 at 10 min was < 10000 µM.

`CC(C(=O)O)c1ccc(CC2CCCC2=O)cc1[N+](=O)[O-]` (stereo not drawn): the IC50 in data set [1] was 93 µM; in data set [2] it was 49 µM.

On to `CC(C(=O)O)c1ccc(CC2CCCC2=O)c(-c2ccccc2)c1` (stereo not drawn), for which the half-maximal inhibitory concentration (IC50) in [1] is 54 µM; in [2], 290 µM. The EC50 at 10 min in [3] is < 100000 µM.

Take `COc1ccc(-c2cc(C(C)C(=O)O)ccc2CC2CCCC2=O)cc1` (stereo not drawn): the IC50 in data set [1] was 800 µM; in [2], > 1000 µM. Moreover, the EC50 at 10 min in data set [3] was < 100000 µM.

As to `CC(C(=O)O)c1ccc(CC2CCCC2=O)c(-c2ccc(O)cc2)c1` (stereo not drawn), the IC50 in data set [1] is > 1000 µM.

With `Cc1ccc(-c2cc(CC3CCCC3=O)ccc2C(C)C(=O)O)cc1` (stereo not drawn), the IC50 in data set [1] came to 470 µM; in data set [2], 540 µM. For the same compound, in data set [3], the 50% effective concentration (EC50) at 10 min is < 100000 µM.

Turning to `Cc1ccc(-c2cc(C(F)(F)F)nn2-c2ccc(S(N)(=O)=O)cc2)cc1` [CELECOXIB], the EC50 at 10 min in data set [3] was 90 µM.

Take `CC(C(=O)[O-])c1ccc(CC2CCCC2=O)cc1-c1ccc(O)cc1.[Na+]` (stereo not drawn): the half-maximal inhibitory concentration (IC50) in data set [1] was 326 µM; in data set [2], 11 µM. In addition, the EC50 at 10 min in [3] was 25000 µM. For the same compound, in data set [4], the Activity result is “Non-toxic”. In addition, the inhibition entry in data set [5] and in [7] was “Active” throughout. Moreover, in [6], the result was Active.

Turning to `CC(C(=O)O)c1ccc(CC2CCCC2=O)c(-c2ccc(F)cc2)c1` (stereo not drawn), the IC50 came out at 174 µM in data set [1] and 36 µM in [2]. Further, the half-maximal effective concentration (EC50) at 10 min in data set [3] is < 100000 µM.

As to `CC(C(=O)O)c1ccc(C[C@H]2CCC[C@H]2O)cc1-c1ccc(O)cc1` (mixture of isomers), the IC50 was 47 µM in [1] and 17 µM in [2].

As to `CC(C(=O)O)c1ccc(CC2CCCC2=O)cc1-c1ccccc1` (stereo not drawn), the IC50 in [1] amounted to 310 µM; in [2], 70 µM. Also, the concentration giving a half-maximal response (EC50) at 10 min in data set [3] was < 100000 µM.

Turning to `CSc1ccc(-c2cc(C(C)C(=O)O)ccc2CC2CCCC2=O)cc1` (stereo not drawn), the IC50 in data set [1] is 758 µM; in [2], > 1000 µM. For the same compound, the EC50 at 10 min in [3] is < 10000 µM.

Consider `CC(C(=O)O)c1ccc(CC2CCCC2=O)c(-c2ccc(OC(F)(F)F)cc2)c1` (stereo not drawn), for which the figures for the 50% inhibitory concentration (IC50) in data set [1] and in [2] were 460 µM and 72 µM, respectively. In data set [3], the concentration for a half-maximal effect (EC50) at 10 min is < 10000 µM.

For `CC(C(=O)O)c1ccc(CC2CCCC2=O)cc1Cl` (stereo not drawn), the IC50 in [1] stood at 4 µM; in [2], 2 µM. For the same compound, the EC50 at 10 min in data set [3] is 100000 µM.

Turning to `CC(C(=O)O)c1ccc(CC2CCCC2=O)c(-c2ccc(C(=O)O)cc2)c1` (stereo not drawn), the IC50 in data set [1] and in data set [2] was > 1000 µM each time.

Consider `CC(C(=O)[O-])c1ccc(CC2CCCC2=O)cc1.[Na+]` (stereo not drawn) [LOXOPROFEN SODIUM], for which, in [8], the Activity entry was “Dose-dependent effect”. Also, the inhibition entry in [9] and in data set [11] was “Active” each time. Further, the outcome in data set [10] was Active.

`CC(C(=O)O)c1ccc(CC2CCCC2=O)c(Br)c1` (stereo not drawn): the IC50 was 49 µM in data set [1] and 23 µM in data set [2]. Further, the half-maximal effective concentration (EC50) at 10 min in data set [3] was < 100000 µM.

With `CC(C(=O)O)c1ccc(CC2CCCC2=O)cc1-c1ccc(F)cc1` (stereo not drawn), the IC50 in data set [1] amounted to 174 µM; in [2], 36 µM. The EC50 at 10 min in data set [3] was 20000 µM.

As for `CC(C(=O)O)c1ccc(CC2CCCC2=O)cc1-c1ccc(OC(F)(F)F)cc1` (stereo not drawn), the half-inhibitory concentration (IC50) in data set [1] was 515 µM; in [2] it was > 1000 µM. In data set [3], the EC50 at 10 min is 6000 µM.

In the case of `COc1ccc(-c2cc(CC3CCCC3=O)ccc2C(C)C(=O)O)cc1` (stereo not drawn), the IC50 in data set [1] amounted to 74 µM; in data set [2], 430 µM. Also, the EC50 at 10 min in [3] is < 100000 µM.

As for `Cc1ccc(-c2cc(C(C)C(=O)O)ccc2CC2CCCC2=O)cc1` (stereo not drawn), the IC50 in [1] worked out at 56 µM; in [2], 420 µM. In addition, the 50% effective concentration (EC50) at 10 min in [3] was < 100000 µM.

Turning to `CC(C(=O)O)c1ccc(C[C@H]2CCC[C@@H]2O)cc1-c1ccc(O)cc1` (mixture of isomers), the values for the IC50 in [1] and in data set [2] were 650 µM and 20 µM, respectively.

The record behind these values is ChEMBL document CHEMBL1811892, “Synthesis and biological evaluation of loxoprofen derivatives” (Bioorg Med Chem, 2011).
